Data as given in ChEMBL document CHEMBL1135989, “Synthesis and in vitro pharmacology of substituted quinoline-2,4-dicarboxylic acids as inhibitors of vesicular glutamate transport” (J Med Chem, 2002).

Experiments:
[1] = target: T1, Vesicular glutamate transporter 3 (Rattus norvegicus) (UniProt Q7TSF2); assay: Inhibition of Vesicular glutamate transporter (VGLUT) by the ability to block the uptake of 250 uM of [3,4-3H]-L-glutamate into synaptic vesicles isolated from rat forebrain at equimolar conc. (250 uM ); type: functional
T1 sequence (whole entry): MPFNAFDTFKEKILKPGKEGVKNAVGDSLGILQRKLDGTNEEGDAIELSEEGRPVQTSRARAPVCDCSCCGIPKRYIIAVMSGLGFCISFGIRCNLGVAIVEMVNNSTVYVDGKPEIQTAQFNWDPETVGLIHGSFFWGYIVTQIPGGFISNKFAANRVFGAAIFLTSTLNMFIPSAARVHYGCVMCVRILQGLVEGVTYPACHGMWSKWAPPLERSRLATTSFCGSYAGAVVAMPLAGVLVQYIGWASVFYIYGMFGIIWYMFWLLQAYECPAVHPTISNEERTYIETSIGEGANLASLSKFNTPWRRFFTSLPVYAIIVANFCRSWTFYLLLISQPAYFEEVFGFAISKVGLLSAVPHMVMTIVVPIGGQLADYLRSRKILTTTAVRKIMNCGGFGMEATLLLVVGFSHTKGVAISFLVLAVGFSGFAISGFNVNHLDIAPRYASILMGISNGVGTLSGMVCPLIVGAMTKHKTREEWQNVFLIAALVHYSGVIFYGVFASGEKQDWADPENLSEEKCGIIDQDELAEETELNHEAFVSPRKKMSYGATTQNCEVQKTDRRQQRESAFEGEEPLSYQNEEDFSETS
How it was run: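 Same vesicle uptake set-up (0.25 mM [3H]-L-glutamate, 2.0 mM ATP, 30 °C, 1.5 min, filtration/LSC, ATP-free background subtracted), with inhibitor at 250 µM added with substrate. Expressed as % of control uptake, mean ± SEM (n).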

[2] = target: T1, Vesicular glutamate transporter 3 (Rattus norvegicus); assay: Inhibition of Vesicular glutamate transporter (VGLUT) by the ability to block the uptake of 250 uM of [3,4-3H]-L-glutamate into synaptic vesicles isolated from rat forebrain at a 20 fold excess (5 mM) of inhibitor; type: functional
How it was run: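 Inhibitor at 5 mM added with substrate. Quenched in ice-cold 150 mM KCl, filtered, counted by LSC. ATP-free uptake subtracted. Expressed as % of control uptake, mean ± SEM (n).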

[3] = target: T2, Vesicular glutamate transporter 3 (Rattus norvegicus, UniProt Q7TSF2); assay: Estimated inhibitory conc. against Vesicular glutamate transporter (VGLUT), using Cheng-Prushoff equation
T2 sequence (Q7TSF2 whole entry): T1 sequence (whole entry)
How it was run: (§1)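 Rat forebrain synaptic vesicles (male Sprague-Dawley, stored -80 °C). Vesicles (100-150 µg protein) preincubated 5 min at 30 °C. Ran 1.5 min, then filtration and LSC. Uptake without ATP subtracted. IC50 from dose-response; Ki by Cheng-Prusoff.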

[4] = target: T2, Vesicular glutamate transporter 3; assay: Evaluated for competitive inhibition against Vesicular glutamate transporter (VGLUT), and Ki value was reported.
[5] = target: T2, Vesicular glutamate transporter 3; assay: Inhibitory conc. against Vesicular glutamate transporter (VGLUT), derived from Lineweaver-Burke analysis
How it was run: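 Uptake into rat forebrain synaptic vesicles (ATP 2.0 mM, 30 °C, 1.5 min, [3H]-L-glutamate, filtration and LSC) run across both inhibitor and substrate concentrations. Ki from Lineweaver-Burk double reciprocal plots (1/V vs 1/[S]) and a replot of Km(app) against inhibitor concentration.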

[6] = target: T2, Vesicular glutamate transporter 3; assay: Compound was evaluated for the inhibition of Vesicular glutamate transporter (VGLUT)
[7] = target: T2, Vesicular glutamate transporter 3; assay: Compound was evaluated for competitive inhibition against Vesicular glutamate transporter (VGLUT), and Ki value was reported,.using Cheng-Prushoff equation; how it was run: as §1

SMILES	Glutamate uptake remaining (% of control) [1] [%]	Glutamate uptake remaining (% of control) [2] [%]	further results
O=C(O)c1cc(C(=O)O)c2ccccc2n1	100	38	
O=C(O)c1cc(C(=O)O)c2cc(/C=C/c3ccc(-c4ccccc4)cc3)ccc2n1	37		Ki [3]: 64 µM
COc1cc2nc(C(=O)O)cc(C(=O)O)c2cc1OC	100	58	
O=C(O)c1cc(C(=O)O)c2cc(-c3cccc4ccccc34)ccc2n1	53		
O=C(O)c1cc(O)c2ccc(Cl)cc2n1 [7-CHLOROKYNURENIC ACID]			Ki [4]: 590 µM
CCOc1ccc2nc(C(=O)O)cc(C(=O)O)c2c1	97		
COc1ccc2nc(C(=O)O)cc(C(=O)O)c2c1	100	51	
O=C(O)c1cc(C(=O)O)c2cc(/C=C/c3cccc4ccccc34)ccc2n1	21		
O=C(O)c1cc(C(=O)O)c2cc(-c3ccc(-c4ccccc4)cc3)ccc2n1	20		Ki [3]: 41 µM; Ki [5]: 95 µM
O=C(O)c1cc(C(=O)O)c2c(I)cccc2n1	100		
O=C(O)c1cc(=O)c2ccccc2[nH]1 [TRANSTORINE]			Ki [6]: 1300 µM
O=C(O)c1cc(C(=O)O)c2cc(/C=C/c3ccccc3)ccc2n1	51		Ki [3]: 167 µM; Ki [5]: 129 µM
O=C(O)c1cc(C(=O)O)c2cc(OCCCCCCO)ccc2n1	74		
O=C(O)c1cc(C(=O)O)c2cccc(Br)c2n1	100	7	
O=C(O)c1cc(C(=O)O)c2cc(Cl)ccc2n1	73	1	
O=C(O)c1cc(C(=O)O)c2cc(-c3ccccc3)ccc2n1	77		
COc1cc(-c2ccc(/N=N/c3ccc4c(S(=O)(=O)O)cc(S(=O)(=O)O)c(N)c4c3O)c(OC)c2)ccc1/N=N/c1ccc2c(S(=O)(=O)O)cc(S(=O)(=O)O)c(N)c2c1O [CHICAGO SKY BLUE]			Ki [4]: 0.19 µM
COc1cc(OC)c2nc(C(=O)O)cc(C(=O)O)c2c1	100	40	
N[C@]1(C(=O)O)CC[C@H](C(=O)O)C1 (relative stereo)			Ki [4]: 700 µM
O=C(O)c1cc(C(=O)O)c2cc(Br)ccc2n1	74	2	
O=C(O)c1cc(C(=O)O)c2cc(Oc3ccccc3)ccc2n1	74		
O=C(O)c1cc(C(=O)O)c2cccc(F)c2n1	100	39	
O=C(O)c1cc(C(=O)O)c2ccc(CCc3ccccc3)cc2n1	29		
O=C(O)c1cc(C(=O)O)c2cc(OCc3ccccc3)ccc2n1	85	3	Ki [3]: 368 µM
Cc1cc(-c2ccc(/N=N/c3ccc4c(S(=O)(=O)O)cc(S(=O)(=O)O)c(N)c4c3O)c(C)c2)ccc1/N=N/c1ccc2c(S(=O)(=O)O)cc(S(=O)(=O)O)c(N)c2c1O [EVANS BLUE]			Ki [4]: 0.04 µM
O=C(O)c1cc(C(=O)O)c2c(/C=C/c3ccccc3)cccc2n1	27		
C=C(C[C@H](N)C(=O)O)C(=O)O			Ki [4]: 3000 µM
O=C(O)c1cc(O)c2cccc(O)c2n1 [XANTHURENATE]			Ki [4]: 190 µM
O=C(O)c1cc(C(=O)O)c2cc(OCCc3ccccc3)ccc2n1			Ki [3]: 189 µM

More lines, main results first:

Glutamate uptake remaining (% of control) [1] [%]	Glutamate uptake remaining (% of control) [2] [%]	SMILES	further results
100		O=C(O)c1cc(C(=O)O)c2ccc(O)cc2n1	
100	62	COc1ccc(OC)c2c(C(=O)O)cc(C(=O)O)nc12	
100	48	COc1ccc2c(C(=O)O)cc(C(=O)O)nc2c1	
64		O=C(O)c1cc(C(=O)O)c2c(-c3cccc4ccccc34)cccc2n1	
100		O=C(O)c1cc(C(=O)O)c2cc(OCCO)ccc2n1	
100	54	O=C(O)c1cc(C(=O)O)c2c(F)cccc2n1	
100		O=C(O)c1cc(C(=O)O)c2cccc(C(=O)O)c2n1	
	2	O=C(O)c1cc(C(=O)O)c2ccc(Cl)c(Cl)c2n1	
91		O=C(O)c1cc(C(=O)O)c2ccc(-c3ccccc3)cc2n1	
90	20	COc1cccc2c(C(=O)O)cc(C(=O)O)nc12	
100		O=C(O)c1cc(C(=O)O)c2c(-c3ccccc3)cccc2n1	
67		O=C(O)c1cc(C(=O)O)c2cc(OC3CCCCC3)ccc2n1	
100	12	O=C(O)c1cc(C(=O)O)c2cc3c(cc2n1)OCCO3	
79		CCCCCCOc1ccc2nc(C(=O)O)cc(C(=O)O)c2c1	
100	15	COc1cc(OC)c2c(C(=O)O)cc(C(=O)O)nc2c1	
73	2	O=C(O)c1cc(C(=O)O)c2cccc(O)c2n1	Ki [3]: 286 µM
87	10	O=C(O)c1cc(C(=O)O)c2cc(I)ccc2n1	
50	1	O=C(O)c1cc(C(=O)O)c2ccc(OCc3ccccc3)cc2n1	
100	11	O=C(O)c1cc(C(=O)O)c2c(Br)cccc2n1	
100	24	O=C(O)c1cc(C(=O)O)c2cc3c(cc2n1)OCO3	
88		O=C(O)c1cc(C(=O)O)c2cccc(-c3ccccc3)c2n1	
	2	O=C(O)c1cc(C(=O)O)c2cc(Br)cc(Br)c2n1	
31	0	O=C(O)c1cc(C(=O)O)c2cc(/N=N/c3ccccc3)ccc2n1	Ki [7]: 288 µM
47		O=C(O)c1cc(C(=O)O)c2cc(CCc3ccccc3)ccc2n1	Ki [3]: 143 µM
100		O=C(O)c1cc(C(=O)O)c2cc(O)ccc2n1	
70		O=C(O)c1cc(C(=O)O)c2cccc(-c3cccc4ccccc34)c2n1	
